A selection: hits, their analogues and other compounds. The true share with any hit is near 1.7%.
STEP block – STEP (human) phosphatase inhibition; P54829; recombinant STEP, OMFP fluorogenic substrate, fluorescence; inhibition, % at 20 µM; hit rate 0.25% among 360,000;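 active = inhibition at 20 µM, scaled per plate between control wells, above about 37%, limit read from the data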;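 also: 0% = DMSO with enzyme and substrate and 100% = substrate only without enzyme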
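Assay system: isolated STEP enzyme / Timing: 20 min at room temperature, dark / Doses: 20 µM, 1% DMSO / Technique: fluorescence intensity, excitation 480 nm, emission 540 nm / Reagent: fluorogenic phosphatase substrate OMFP at 25 µM final / Measure: percent inhibition scaled to no-enzyme and uninhibited-enzyme controls, plate-pattern corrected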
DNMT1 block – inhibitors of human DNMT1. P26358. DNMT1 molecular beacon, Hinp1I cleavage, fluorescence. inhibition (reported as % activation of signal), % at 10 µM. hit rate 0.83% among 360,000; in the data active = inhibition above about 50%
Target sequence (P26358 504-1616 limits assumed): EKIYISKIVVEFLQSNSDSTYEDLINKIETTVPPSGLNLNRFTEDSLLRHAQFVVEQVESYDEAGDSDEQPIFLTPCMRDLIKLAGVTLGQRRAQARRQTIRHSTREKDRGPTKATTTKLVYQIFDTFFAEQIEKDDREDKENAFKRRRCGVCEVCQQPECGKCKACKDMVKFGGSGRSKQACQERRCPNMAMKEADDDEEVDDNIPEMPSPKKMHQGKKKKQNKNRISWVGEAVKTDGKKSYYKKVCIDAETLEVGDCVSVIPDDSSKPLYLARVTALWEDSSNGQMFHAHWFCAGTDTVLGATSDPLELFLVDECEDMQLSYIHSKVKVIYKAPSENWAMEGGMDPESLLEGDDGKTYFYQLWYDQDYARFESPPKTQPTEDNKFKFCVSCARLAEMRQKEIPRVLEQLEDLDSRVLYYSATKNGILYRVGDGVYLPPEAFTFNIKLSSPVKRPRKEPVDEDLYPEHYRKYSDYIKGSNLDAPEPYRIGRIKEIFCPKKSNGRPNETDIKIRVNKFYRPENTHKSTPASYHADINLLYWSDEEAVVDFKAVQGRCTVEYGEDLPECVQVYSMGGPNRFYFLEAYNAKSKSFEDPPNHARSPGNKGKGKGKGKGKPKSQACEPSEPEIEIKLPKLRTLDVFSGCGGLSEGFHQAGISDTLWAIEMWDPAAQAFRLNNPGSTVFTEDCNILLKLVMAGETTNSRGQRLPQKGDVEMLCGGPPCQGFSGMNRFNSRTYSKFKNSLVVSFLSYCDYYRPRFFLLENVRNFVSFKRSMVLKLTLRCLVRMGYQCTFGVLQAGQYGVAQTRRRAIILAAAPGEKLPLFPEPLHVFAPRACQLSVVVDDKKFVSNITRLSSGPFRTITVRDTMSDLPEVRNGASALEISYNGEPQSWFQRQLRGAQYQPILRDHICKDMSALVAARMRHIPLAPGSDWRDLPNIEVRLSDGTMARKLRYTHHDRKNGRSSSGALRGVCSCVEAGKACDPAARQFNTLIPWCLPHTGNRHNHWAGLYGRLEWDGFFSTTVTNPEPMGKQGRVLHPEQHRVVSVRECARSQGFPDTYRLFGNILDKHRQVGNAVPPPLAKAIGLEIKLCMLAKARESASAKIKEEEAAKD
SUMO1 PPI mod – alters human SUMO1 binding to SIM partners; AID 602429; inhibition, % at 20 µM; hit rate 0.33% among 360,000; SUMO1 binding to a labelled peptide, TR-FRET, 1 h; P63165; in the data active = inhibition above about 37%
LMPTP block – LMPTP (human) inhibition; AID 651560; hit rate 0.22% among 360,000; P24666; recombinant LMPTP-A, OMFP fluorogenic substrate, fluorescence intensity; inhibition, % at 20 µM;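 active = compounds that cut the enzyme signal by at least half of the control window in the single-dose screen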;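 also: plate controls were DMSO wells with enzyme plus substrate for no effect and substrate without enzyme for full effect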
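Buffer or medium: Bis-Tris pH 6.0, DTT, detergent; Assay system: LMPTP-A enzyme; Quantity: 0.625 nM enzyme; Detection: endpoint fluorescence intensity; Times: 50 min dark incubation at room temperature; Controls: substrate-only low control, DMSO enzyme-plus-substrate high control; Doses: single 20 µM dose; Read-out: percent inhibition versus substrate-only and uninhibited controls; Reagent: 400 µM OMFP.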
Scp1 inh – Scp-1 (human) phosphatase inhibition; Q9GZU7; Recombinant Scp1, phosphopeptide, malachite green phosphate absorbance; inhibition, % at 20 µM; hit rate 0.88% among 340,000;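 active = inhibition above about 50% at 20 µM, limit read from the data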;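 also: plate controls were DMSO wells with enzyme for no effect and wells lacking enzyme for full effect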
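Times: enzyme reaction 45 min at room temperature, colour 5 min, stabilisation 30 min. Material: SCP-1 catalytic fragment, aa 76-261. Medium: Acidic Tris acetate buffer with magnesium and detergent. Signal: colorimetric free-phosphate detection, absorbance 630 nm. Read-out basis: % inhibition of SCP-1 phosphate liberation. Reagent: Phosphorylated 17-residue peptide substrate.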
DNMT1 inh conf – confirmation of human DNMT1 inhibitors | shares compounds with DNMT1 block | DNMT1 molecular beacon HinP1I cleavage, fluorescence | hit rate 8% among 2,300 | inhibition, % at 10 µM | AID 602385;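 active = average inhibition of at least 30% in the single-concentration confirmation test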
DNMT1 interf – shows spectral interference in the DNMT1 beacon assay | shares compounds with DNMT1 block | hit rate 1% among 2,300 | AID 602387 | DNMT1 molecular beacon spectral interference counterscreen, fluorescence 485/520 | activation (fluorescence interference), % at 10 µM;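 active = activation of at least 30% at 10 µM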;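 also: DNMT1 catalytic domain with a HinP1I cleavage step and a FAM/dabcyl DNA beacon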
* marks the source's active call; other numbers are inactive results; / = no result given.

SMILES	STEP block	DNMT1 block	SUMO1 PPI mod	LMPTP block	Scp1 inh	DNMT1 inh conf	DNMT1 interf
Cc1ccc(-c2nn(-c3ccccc3)cc2/C=C2\SC(=S)N(CC(=O)O)C2=O)cc1	14	7	8	4	49	/	/
O=C(N/N=C/c1cc(Br)c(O)c(Br)c1)c1cccc(C(F)(F)F)c1	-2	74*	-1	-1	-4	3	2
CC1=C(C(=O)N2CCCCCC2)CC(CC(=O)NCCc2ccccn2)C(=O)N1CCC1=CCCCC1 (centres undefined)	/	/	6	-1	/	/	/
CC1=C(C#N)C(=O)NC(=O)/C1=C\c1ccc(-c2ccc(C)cc2[N+](=O)[O-])o1	1	4	12	2	19	/	/
CC(NC(=O)CN(c1ccc(Cl)cc1)S(C)(=O)=O)c1ccccc1 (centres undefined)	-2	58*	1	-1	-10	7	5
Cc1ccc(CCNC(=O)c2cc(C)nn2-c2ccccc2)cc1	-1	61*	-1	0	-7	2	1
O=C(CNC(=O)c1ccc(Br)cc1)N=Nc1c(O)[nH]c2ccc([N+](=O)[O-])cc12	3	12	-5	-1	1	/	/
COc1ccc(-c2cc(=O)oc3c(C)c(OC(=O)c4cccs4)ccc23)cc1	1	60*	1	2	1	3	-9
O=C(CCc1nc2ccccc2c(=O)[nH]1)Nc1nnc(SCc2ccccc2)s1	1	67*	9	4	5	0	-6
O=C(c1ccc2c(c1)OCCO2)N1CCN(Cc2c(F)cccc2Cl)CC1	0	1	-2	-1	-3	/	/
CC(=C\C(=O)O)/C(=C/c1ccc(C)o1)C(=O)O	-1	78*	-1	-2	56*	9	14
O=C(O)CN1C(=O)/C(=C\c2cc(Br)ccc2OCc2ccc(F)cc2)SC1=S	6	24	8	4	8	/	/
Cn1c(SCC(=O)NCCc2ccccc2)nnc1C1CCCCC1	0	1	4	-1	-6	/	/
O=C(NCc1ccccc1)[C@@H]1C[C@H]1[C@@H](NP(=O)(c1ccccc1)c1ccccc1)c1ccccc1	-2	-1	3	0	5	/	/
COc1ccc(OCCOC(=O)c2nc3nccc(C)n3n2)cc1	-3	0	1	0	-4	/	/
C[C@H](CO)N1C[C@H](C)[C@@H](CN(C)C(=O)Nc2ccccc2)Oc2ccc(NC(=O)CCN3CCOCC3)cc2C1=O	-3	-1	3	-2	21	/	/
Cc1cc2cc(CNS(=O)(=O)c3ccc4ccccc4c3)ccc2n1C	2	54*	-17	9	-4	4	1
CN(CCc1ccccc1)C(c1ccnc2ccccc12)c1nnnn1-c1ccc2c(c1)OCCO2 (centres undefined)	/	/	-1	3	/	/	/
C=CCC[C@@H](Cc1ccc(F)cc1)C(=O)O[C@H](CNC(=O)[C@@H](CC=C)CC(=O)N[C@H](CO)Cc1ccccc1)c1ccccc1	3	83*	0	0	-6	0	3
COC(=O)COc1ccc(S(=O)(=O)Nc2ccccc2SC)cc1	-1	79*	-1	-1	-28	4	8
CN(C)C(=O)CN1CCN(Cc2nc(CC3CC3)no2)CC1	-2	2	0	4	-1	/	/
CCOc1cc2[nH]c(=S)n(CCC(=O)NCc3ccc(OC)cc3)c(=O)c2cc1OCC	4	59*	6	1	-7	-3	-10
C=CCC[C@H](Cc1ccc(F)cc1)C(=O)OC[C@H](Cc1c[nH]c2ccccc12)NC(=O)[C@@H](CC=C)CC(=O)N[C@@H](CO)Cc1ccccc1	-2	69*	4	1	-11	0	-5
COc1ccccc1C(=O)Nc1sc2c(c1C(=O)NCc1ccco1)CCCC2	-2	51*	-2	0	-10	-1	-4
C[C@H](NC(=O)c1ccco1)C(=O)Nc1nc(-c2ccccn2)cs1	1	77*	10	-2	-10	8	4
SMILES	STEP block	DNMT1 block	SUMO1 PPI mod	LMPTP block	Scp1 inh	DNMT1 inh conf	DNMT1 interf
COc1ccc(CC(C)CC(=O)Nc2ccc(OC)cc2)cc1 (centres undefined)	-2	5	0	0	4	/	/
Cc1ccc(CNC(=O)[C@H]2C[C@@H]2[C@H](NP(=O)(c2ccccc2)c2ccccc2)c2ccccc2)o1	0	71*	-5	0	-3	2	0
c1ccc(-c2cc(-c3nnc4n3N=C(c3ccc5ccccc5c3)CS4)[nH]n2)cc1	6	55*	-6	3	3	6	-4
Cc1c(NC(=O)c2cccc(NC(=O)Cc3ccc(F)cc3)c2)c(=O)n(-c2ccccc2)n1C	-1	2	9	-2	-6	/	/
C=CCNC(=O)COC(=O)CCC(=O)c1cccs1	-3	64*	1	-1	-1	3	2
CCOC(=O)N1CCN(S(=O)(=O)c2ccc3c4c(cccc24)C(=O)N3)CC1	1	-1	-34	-4	-7	/	/
CC1Cc2ccccc2N1C(=O)Cn1cnc2c1c(=O)n(C)c(=O)n2C (centres undefined)	0	3	2	-1	0	/	/
Cc1ccc(/C=N/NC(=O)c2cc3c(ccc4ccccc43)o2)cc1[N+](=O)[O-]	-1	80*	-8	0	-7	-1	-7
CC(=O)Nc1ccc(-c2ccnc3c2CC(C)(C(=O)Nc2cccc(C(F)(F)F)c2)O3)cc1 (centres undefined)	0	11	1	3	/	/	/
O=C(O)C1=CC[C@@H](c2ccc(Cl)cc2)N(S(=O)(=O)c2ccc(Cl)cc2)[C@H]1c1ccc(Br)cc1	2	14	19	1	-14	/	/
O=C(Cn1ncc2c1-c1ccccc1OC2)N1CCc2ccccc21	-1	-2	1	1	-5	/	/
CSc1nsc(/C=C/Nc2ccc(C(=O)O)cc2)c1C#N	15	66*	14	23	30	9	9
CN(C(=O)COC(=O)C1CCN(S(=O)(=O)c2c(Cl)cccc2Cl)CC1)C1CCCCC1	4	4	5	2	10	/	/
CC(C)Cn1c(N)c(C(=O)COC(=O)c2cc(-c3ccco3)nc3ccccc23)c(=O)n(C)c1=O	2	81*	6	5	27	10	6
O=C(Nc1ccc2c(c1)C(=O)NC2=O)c1cc(Cl)ccc1Cl	-1	-1	-130	-14	-13	/	/
CN(C)c1ccc(/C=N/NC(=O)c2cc(-c3ccc4c(c3)OCO4)n[nH]2)cc1	13	0	7	21	-14	/	/
